Experimental data as given in ChEMBL document CHEMBL4610063, “Mangiferin: A promising natural xanthone from Mangifera indica for the control of acyclovir - resistant herpes simplex virus 1 infection” (Bioorg Med Chem, 2020).
≈ marks a conversion by molar mass, not a printed value. Calls of active or inactive are those of the source. The rule behind the calls is not given here.

Experiments:
Human alphaherpesvirus 1 [1] = assay: Antiviral activity against ACV-resistant Herpes simplex virus 1 AR-29 infected in African green monkey Vero cells assessed as inhibition of viral infection at 3.12 ug/ml measured after 72 hrs by crystal violet staining based plaque reduction assay relative to control; assay type: functional; settings: Human alphaherpesvirus 1, AR-29, Vero
Procedure, shortened: (§1)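 Plaque reduction in Vero cells. Mangiferin at 3.12, 6.25, 12.5 or 25 μg/mL is added at infection (0 h) with HSV-1 (10^5 PFU/mL). Agarose overlay with 25 mM MgCl2, 72 h at 37 °C/5% CO2, 20% formaldehyde fix, 0.5% crystal violet stain. %VI is taken against virus control. IC50 comes from linear regression of inhibition curves. Triplicate independent experiments.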

Human alphaherpesvirus 1 [2] = assay: Antiviral activity against ACV-resistant Herpes simplex virus 1 AR-29 infected in African green monkey Vero cells assessed as inhibition of viral infection at 12.5 ug/ml measured after 72 hrs by crystal violet staining based plaque reduction assay relative to control; assay type: functional; settings: Human alphaherpesvirus 1, AR-29, Vero; procedure, shortened: as §1
Human alphaherpesvirus 1 [3] = assay: Antiviral activity against ACV-resistant Herpes simplex virus 1 AR-29 infected in African green monkey Vero cells assessed as inhibition of viral infection at 25 ug/ml measured after 72 hrs by crystal violet staining based plaque reduction assay relative to control; assay type: functional; settings: Human alphaherpesvirus 1, AR-29, Vero; procedure, shortened: as §1
Human alphaherpesvirus 1 [4] = assay: Antiviral activity against ACV-sensitive Herpes simplex virus 1 KOS infected in African green monkey Vero cells assessed as inhibition of viral infection at 3.12 ug/ml measured after 72 hrs by crystal violet staining based plaque reduction assay relative to control; assay type: functional; settings: Human alphaherpesvirus 1, strain KOS
Procedure, shortened: (§2)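 Vero monolayers infected with HSV-1 KOS (10^5 PFU/mL) with mangiferin (3.12, 6.25, 12.5, 25 μg/mL) added at infection (0 h). Overlay of nutrient agarose with 25 mM MgCl2; plaques counted after 72 h at 37 °C, 5% CO2, fixed in 20% formaldehyde/PBS and stained with 0.5% crystal violet. %VI versus virus control; triplicate experiments.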

Human alphaherpesvirus 1 [5] = assay: Antiviral activity against ACV-sensitive Herpes simplex virus 1 KOS infected in African green monkey Vero cells assessed as inhibition of viral infection at 6.25 ug/ml measured after 72 hrs by crystal violet staining based plaque reduction assay relative to control; assay type: functional; settings: Human alphaherpesvirus 1, strain KOS; procedure, shortened: as §2
Human alphaherpesvirus 1 [6] = assay: Antiviral activity against ACV-sensitive Herpes simplex virus 1 KOS infected in African green monkey Vero cells assessed as inhibition of viral infection at 12.5 ug/ml measured after 72 hrs by crystal violet staining based plaque reduction assay relative to control; assay type: functional; settings: Human alphaherpesvirus 1, strain KOS; procedure, shortened: as §1
Human alphaherpesvirus 1 [7] = assay: Antiviral activity against ACV-sensitive Herpes simplex virus 1 KOS infected in African green monkey Vero cells assessed as inhibition of viral infection at 25 ug/ml measured after 72 hrs by crystal violet staining based plaque reduction assay relative to control; assay type: functional; settings: Human alphaherpesvirus 1, strain KOS; procedure, shortened: as §1
Human alphaherpesvirus 1 [8] = assay: Antiviral activity against ACV-resistant Herpes simplex virus 1 AR-29 infected in African green monkey Vero cells assessed as inhibition of viral infection measured after 72 hrs by crystal violet staining based plaque reduction assay; assay type: functional, organism-based; settings: Human alphaherpesvirus 1, AR-29, Vero; procedure, shortened: as §1
Human alphaherpesvirus 1 [9] = assay: Antiviral activity against ACV-sensitive Herpes simplex virus 1 KOS infected in African green monkey Vero cells assessed as inhibition of viral infection measured after 72 hrs by crystal violet staining based plaque reduction assay; assay type: functional, organism-based; settings: Human alphaherpesvirus 1, strain KOS; procedure, shortened: as §1
Human alphaherpesvirus 1 [10] = assay: Antiviral activity against ACV-resistant Herpes simplex virus 1 AR-29 infected in African green monkey Vero cells assessed as suppression of viral replication by measuring reduction in ICP4 production at 12.5 ug/ml measured after 24 hrs by immunofluorescence assay relative to control; assay type: functional; set-up: scale not given: the % may be the effect or the level left
Procedure, shortened: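 Vero cells on coverslips, infected with HSV-1 AR-29 and given mangiferin (1.56–12.5 μg/mL) at 0 h. At 24 h they are acetone-fixed (−20 °C, 20 min) and blocked with 2% skim milk. Stained with mouse anti-ICP4 and FITC anti-mouse IgG. 100 cells per coverslip are scored by fluorescence microscopy, inhibition relative to infected untreated cells. Duplicate experiments.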

Human alphaherpesvirus 1 [11] = assay: Antiviral activity against ACV-resistant Herpes simplex virus 1 AR-29 infected in female Balb/c mouse assessed as reduction in skin lesion at 0.7% w/w applied topically 5 times a day at 3 hrs interval for 10 days; assay type: functional, organism-based
Procedure, shortened: (§3)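 Balb/c mice, 5 weeks old, six per group. Right mid-flank depilated under i.p. anaesthesia, needle-scarified 24 h later and inoculated with 70 μL HSV-1 AR-29 (10^5 PFU/mL). Topical 0.7% w/w O/W emulsion or ACV cream (50 mg/g) starts 4 h post-infection, 5 times daily for 10 days. Lesions are scored daily.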

Human alphaherpesvirus 1 [12] = assay: Antiviral activity against ACV-sensitive Herpes simplex virus 1 KOS infected in female Balb/c mouse assessed as reduction in ulcerated lesion at 0.7% w/w applied topically 5 times a day at 3 hrs interval for 10 days measured on day 2 to day 7 post infection; assay type: functional, organism-based; settings: strain KOS
Procedure, shortened: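 Balb/c mice (5 weeks, 22–27 g; six per group, sexes tested separately) had the right mid-flank depilated under i.p. anaesthesia and needle-scarified 24 h later. They were inoculated with 70 μL HSV-1 KOS (10^5 PFU/mL). From 4 h post-infection, O/W emulsion with 0.7% w/w mangiferin or ACV cream (50 mg/g) was applied topically 5 times daily for 10 days. Lesions were scored daily.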

Human alphaherpesvirus 1 [13] = assay: Antiviral activity against ACV-resistant Herpes simplex virus 1 AR-29 infected in African green monkey Vero cells assessed as inhibition of viral adsorption at 12.5 ug/mL preincubated for 30 mins and measured after 1 hr by plaque reduction assay relative to control; assay type: functional; settings: Human alphaherpesvirus 1, AR-29, Vero
Procedure, shortened: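 Vero cells pre-chilled 30 min at 4 °C, then given mangiferin (3.12–25 μg/mL) together with HSV-1 AR-29 (10^5 PFU/mL) for 1 h adsorption at 4 °C. Plaque reduction assay follows: nutrient agarose overlay with 25 mM MgCl2, 72 h at 37 °C/5% CO2, formaldehyde fixation, crystal violet stain. %VI = [1 − PFU treated/PFU virus control] × 100.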

Human alphaherpesvirus 1 [14] = assay: Antiviral activity against ACV-resistant Herpes simplex virus 1 AR-29 infected in male Balb/c mouse assessed as reduction in ulcerated lesion at 0.7% w/w applied topically 5 times a day at 3 hrs interval for 10 days measured on day 7 post infection; assay type: functional, organism-based; procedure, shortened: as §3
[15] = Toxicity in Balb/c mouse infected with ACV-sensitive Herpes simplex virus 1 KOS assessed as death at 0.7% w/w applied topically 5 times a day at 3 hrs interval for 10 days measured on day 10 post infection; settings: in vivo, topical_or_ocular
Human alphaherpesvirus 1 [16] = assay: Antiviral activity against ACV-resistant Herpes simplex virus 1 AR-29 infected in female Balb/c mouse assessed as change in epidermis thickness at 0.7% w/w applied topically 5 times a day at 3 hrs interval for 10 days measured on day 10 post infection by H and E staining based histological analysis; assay type: functional, organism-based
Human alphaherpesvirus 1 [17] = assay: Antiviral activity against ACV-sensitive Herpes simplex virus 1 KOS infected in male Balb/c mouse assessed as change in epidermis thickness at 0.7% w/w applied topically 5 times a day at 3 hrs interval for 10 days measured on day 10 post infection by H and E staining based histological analysis; settings: strain KOS
Human alphaherpesvirus 1 [18] = assay: Antiviral activity against ACV-sensitive Herpes simplex virus 1 KOS infected in female Balb/c mouse assessed as change in epidermis thickness at 0.7% w/w applied topically 5 times a day at 3 hrs interval for 10 days measured on day 10 post infection by H and E staining based histological analysis; settings: strain KOS

## O=c1c2cc(O)c(O)cc2oc2cc(O)c([C@@H]3O[C@H](CO)[C@@H](O)[C@H](O)[C@H]3O)c(O)c12 [MANGIFERIN]
Human alphaherpesvirus 1 [1]
  inhibition at 3.12 µg/mL: 57.6%
Human alphaherpesvirus 1 [2]
  inhibition at 12.5 µg/mL: 100%
Human alphaherpesvirus 1 [3]
  inhibition at 25 µg/mL: 100%
Human alphaherpesvirus 1 [4]
  inhibition at 3.12 µg/mL: 37.5%
Human alphaherpesvirus 1 [5]
  inhibition at 6.25 µg/mL: 93.9%
Human alphaherpesvirus 1 [6]
  inhibition at 12.5 µg/mL: 100%
Human alphaherpesvirus 1 [7]
  inhibition at 25 µg/mL: 100%
Human alphaherpesvirus 1 [8]
  IC50: 2.9 µg/mL (≈ 6.87 µM)
Human alphaherpesvirus 1 [9]
  IC50: 3.5 µg/mL (≈ 8.29 µM)
Human alphaherpesvirus 1 [10]
  Activity: 54.1%
Human alphaherpesvirus 1 [11]
  Activity: Active
Human alphaherpesvirus 1 [12]
  Activity: inactive
Human alphaherpesvirus 1 [13]
  inhibition at 12.5 µg/mL: 71.3%
Human alphaherpesvirus 1 [14]
  Activity: Active
[15]
  Activity: Non-Toxic
Human alphaherpesvirus 1 [16]
  Activity: inactive
Human alphaherpesvirus 1 [17]
  Activity: inactive
Human alphaherpesvirus 1 [18]
  Activity: inactive
